Results on ten compounds are retold here after BindingDB's records for doi:10.1016/j.bmcl.2012.01.074 (Spanish National Cancer Research Centre (Cnio), 2012).

Molecules are shown by their SMILES.

A word on the IC50: it is the point on the concentration scale where inhibition reaches its midpoint. The low end stands for higher potency, the high end for lower potency.

Sequence of Phosphatidylinositol 3-kinase regulatory subunit alpha/4,5-bisphosphate 3-kinase catalytic subunit alpha isoform (P27986 whole entry, canonical isoform): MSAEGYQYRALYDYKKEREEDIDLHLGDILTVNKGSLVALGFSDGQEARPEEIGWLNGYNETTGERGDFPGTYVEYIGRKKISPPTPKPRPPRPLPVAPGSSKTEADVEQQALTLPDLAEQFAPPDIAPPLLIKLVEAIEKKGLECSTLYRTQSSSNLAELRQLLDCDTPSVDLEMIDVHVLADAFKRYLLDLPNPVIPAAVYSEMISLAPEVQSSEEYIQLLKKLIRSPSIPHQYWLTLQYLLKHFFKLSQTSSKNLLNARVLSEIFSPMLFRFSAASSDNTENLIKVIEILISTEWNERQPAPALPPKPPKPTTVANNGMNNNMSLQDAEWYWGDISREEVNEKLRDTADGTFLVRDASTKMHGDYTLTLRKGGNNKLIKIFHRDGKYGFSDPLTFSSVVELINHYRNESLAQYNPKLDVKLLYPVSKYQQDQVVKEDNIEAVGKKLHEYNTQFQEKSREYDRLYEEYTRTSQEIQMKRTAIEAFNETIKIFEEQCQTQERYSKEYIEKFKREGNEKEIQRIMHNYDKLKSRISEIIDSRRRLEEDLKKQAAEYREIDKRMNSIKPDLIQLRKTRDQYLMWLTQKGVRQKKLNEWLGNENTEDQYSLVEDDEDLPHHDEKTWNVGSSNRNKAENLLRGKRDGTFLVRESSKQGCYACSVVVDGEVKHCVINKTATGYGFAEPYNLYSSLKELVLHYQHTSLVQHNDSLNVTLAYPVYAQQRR
Sequence of Phosphatidylinositol 3-kinase regulatory subunit alpha/4,5-bisphosphate 3-kinase catalytic subunit alpha isoform (P42336 whole entry, canonical isoform): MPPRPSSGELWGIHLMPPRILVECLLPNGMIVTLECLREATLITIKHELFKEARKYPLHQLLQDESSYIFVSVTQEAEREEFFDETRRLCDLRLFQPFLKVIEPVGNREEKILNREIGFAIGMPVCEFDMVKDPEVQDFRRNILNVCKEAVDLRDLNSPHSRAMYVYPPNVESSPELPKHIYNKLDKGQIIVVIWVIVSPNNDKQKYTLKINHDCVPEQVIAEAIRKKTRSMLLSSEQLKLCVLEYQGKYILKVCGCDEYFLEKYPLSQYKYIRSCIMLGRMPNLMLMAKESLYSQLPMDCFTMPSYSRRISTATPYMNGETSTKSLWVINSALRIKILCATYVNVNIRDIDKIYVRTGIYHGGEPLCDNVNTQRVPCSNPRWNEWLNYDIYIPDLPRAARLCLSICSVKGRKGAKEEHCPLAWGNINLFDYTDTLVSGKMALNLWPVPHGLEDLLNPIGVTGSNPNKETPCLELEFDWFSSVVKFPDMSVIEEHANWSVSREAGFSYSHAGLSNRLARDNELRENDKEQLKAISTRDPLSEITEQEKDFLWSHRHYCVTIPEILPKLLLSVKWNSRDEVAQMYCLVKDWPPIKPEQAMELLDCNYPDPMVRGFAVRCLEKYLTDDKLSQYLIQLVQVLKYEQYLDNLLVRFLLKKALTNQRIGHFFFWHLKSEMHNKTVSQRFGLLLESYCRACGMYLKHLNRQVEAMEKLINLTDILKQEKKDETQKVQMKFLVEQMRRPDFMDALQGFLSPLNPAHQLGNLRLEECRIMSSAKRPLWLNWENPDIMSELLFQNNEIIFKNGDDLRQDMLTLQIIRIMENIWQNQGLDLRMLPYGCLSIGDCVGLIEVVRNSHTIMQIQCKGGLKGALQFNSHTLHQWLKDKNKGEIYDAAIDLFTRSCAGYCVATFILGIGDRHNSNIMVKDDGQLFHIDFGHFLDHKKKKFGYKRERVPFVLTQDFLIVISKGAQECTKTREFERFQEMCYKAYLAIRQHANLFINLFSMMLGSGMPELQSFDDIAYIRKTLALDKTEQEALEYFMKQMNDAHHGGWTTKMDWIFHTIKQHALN

The test has as its target Phosphatidylinositol 3-kinase regulatory subunit alpha/4,5-bisphosphate 3-kinase catalytic subunit alpha isoform (Homo sapiens, UniProt P27986+P42336). The test is described as follows: Inhibition of PI3K p110alpha/p85alpha. Put shortly:
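Biochemical kinase assay following the kit manufacturer's protocol with a modified kinase buffer (50 mM HEPES pH 7.5, 3 mM MgCl2, 100 mM NaCl, 1 mM EGTA, 0.04% CHAPS, 2 mM TCEP, 0.01 mg/ml BGG); 10 nM enzyme; ATP 50 µM; values are averages of two independent experiments, each in duplicate.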
The compound `Cc1cn2cc(-c3cccc(O)c3)nc(N3CCOCC3)c2n1` gave a concentration for half-maximal inhibition (IC50) of 0.096 µM. Compound `CNC(=O)c1cn2cc(-c3cccc4[nH]ncc34)nc(N3CCOCC3)c2n1` gave an IC50 of 0.11 µM.

As to `Oc1cccc(-c2cn3cc(C4CC4)nc3c(N3CCOCC3)n2)c1`, the IC50 is 0.34 µM. In turn, `O=C(NCCN1CCOCC1)c1cn2cc(-c3cccc4[nH]ncc34)nc(N3CCOCC3)c2n1` came in with an IC50 of 0.038 µM. `Oc1cccc(-c2cn3cc(C(F)(F)F)nc3c(N3CCOCC3)n2)c1` gave an IC50 of 0.108 µM. Consider `CC(=O)N1CCN(Cc2cn3cc(-c4cccc(O)c4)nc(N4CCOCC4)c3n2)CC1`, for which the IC50 came to 0.451 µM. In the case of `OCc1cn2cc(-c3cccc(O)c3)nc(N3CCOCC3)c2n1`, the IC50 came to 0.639 µM. With `O=C1CN(Cc2cn3cc(-c4cccc(O)c4)nc(N4CCOCC4)c3n2)CCN1` the figure was 0.54 µM. In the case of `Oc1cccc(-c2cn3cc(CN4CCOCC4)nc3c(N3CCOCC3)n2)c1`, the IC50 is 0.444 µM. The compound `CCNC(=O)c1cn2cc(-c3cccc4[nH]ncc34)nc(N3CCOCC3)c2n1` had an IC50 of 0.092 µM.
